In ChEMBL document CHEMBL1123302, “Antagonists of substance P. Further modifications of substance P antagonists obtained by replacing either positions 7, 9 or 7, 8 and 11 of SP with D-amino acid residues” (J Med Chem, 1986):

Key:
[1] = target: Substance-P receptor (Rattus norvegicus) (UniProt P14600); assay: Antagonistic activity against Substance P receptor in rat spinal cord at concentration of 5 uM.
[2] = target: Substance-P receptor (Cavia porcellus) (UniProt P30547); assay: In vitro inhibition of substance P (6-11) hexapeptide induced contractions of the guinea pig ileum at 5 uM.; format: tissue-based
Substance-P receptor (Cavia porcellus), sequence (P30547 whole entry): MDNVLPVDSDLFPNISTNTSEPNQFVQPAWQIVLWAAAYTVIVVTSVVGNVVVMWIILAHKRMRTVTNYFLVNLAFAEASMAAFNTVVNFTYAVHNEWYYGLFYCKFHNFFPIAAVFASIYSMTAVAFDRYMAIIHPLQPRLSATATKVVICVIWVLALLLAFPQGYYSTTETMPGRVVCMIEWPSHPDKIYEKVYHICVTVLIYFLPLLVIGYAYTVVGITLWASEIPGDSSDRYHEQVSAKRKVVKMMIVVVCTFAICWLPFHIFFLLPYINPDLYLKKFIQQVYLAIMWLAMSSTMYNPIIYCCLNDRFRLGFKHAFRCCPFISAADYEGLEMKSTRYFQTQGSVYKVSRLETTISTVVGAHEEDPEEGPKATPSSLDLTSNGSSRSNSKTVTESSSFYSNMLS
Summary of the method: (§1)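 Agonist (SP or SP(6-11)-hexapeptide) dose-response curves on a 3-min cycle with 1-min contact, then washout. Dose ratio = agonist EC50 with antagonist / EC50 alone. At least two preparations per compound; ratios below 2 taken as insignificant.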

[3] = target: Substance-P receptor (Rattus norvegicus) (UniProt P14600); assay: Antagonistic activity against Substance P(6-11) receptor in rat spinal cord at concentration of 10 uM.
[4] = target: Metabotropic glutamate receptor 3 (Rattus norvegicus) (UniProt P31422); assay: Antagonistic activity against Glutamate receptor in rat spinal cord at concentration of 5 uM.; format: functional, tissue-based
Metabotropic glutamate receptor 3 (Rattus norvegicus), sequence (P31422 23-879 limits assumed): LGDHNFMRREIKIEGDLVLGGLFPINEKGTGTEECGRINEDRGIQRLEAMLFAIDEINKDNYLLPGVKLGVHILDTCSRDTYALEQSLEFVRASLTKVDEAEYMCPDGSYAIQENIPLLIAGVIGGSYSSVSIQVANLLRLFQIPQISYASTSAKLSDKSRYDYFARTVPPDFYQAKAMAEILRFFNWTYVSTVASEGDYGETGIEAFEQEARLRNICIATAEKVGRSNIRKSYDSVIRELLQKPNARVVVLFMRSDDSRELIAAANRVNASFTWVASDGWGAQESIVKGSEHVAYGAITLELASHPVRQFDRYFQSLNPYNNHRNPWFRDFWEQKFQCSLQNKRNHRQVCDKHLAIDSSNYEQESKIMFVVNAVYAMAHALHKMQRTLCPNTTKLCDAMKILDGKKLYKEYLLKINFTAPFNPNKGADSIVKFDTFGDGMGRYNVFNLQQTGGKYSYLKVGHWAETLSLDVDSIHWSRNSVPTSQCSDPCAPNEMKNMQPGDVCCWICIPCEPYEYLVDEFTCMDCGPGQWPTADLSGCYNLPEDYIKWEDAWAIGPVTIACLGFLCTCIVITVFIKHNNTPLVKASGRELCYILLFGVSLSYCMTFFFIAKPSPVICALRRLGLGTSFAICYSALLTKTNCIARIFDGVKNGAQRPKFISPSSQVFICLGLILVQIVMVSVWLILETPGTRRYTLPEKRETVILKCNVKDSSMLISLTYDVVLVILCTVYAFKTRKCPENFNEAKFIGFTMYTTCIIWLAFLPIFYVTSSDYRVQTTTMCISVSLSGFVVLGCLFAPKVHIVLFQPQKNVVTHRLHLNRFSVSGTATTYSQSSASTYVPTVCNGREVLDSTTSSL
Summary of the method: (§2)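 Neonatal rat spinal cord, hemisected sagittally, superfused at 1 mL/min with oxygenated Krebs-Henseleit medium containing 0.5% urethane at room temperature. Agonists were given in 2-mL doses in the superfusate. Antagonist was superfused continuously for at least 15 min before agonist retesting. Read-out was ventral root depolarization (DC potential, ventral root vs cord body), measured as amplitude and area of response.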

[5] = target: Metabotropic glutamate receptor 3 (Rattus norvegicus) (UniProt P31422); assay: Antagonistic activity against Glutamate receptor in rat spinal cord at concentration of 10 uM.; format: functional, tissue-based
Summary of the method: as §2

[6] = system: muscarinic acetylcholine receptor (Rattus norvegicus); assay: Antagonistic activity against Carbachol receptor in rat spinal cord at concentration of 5 uM.
[7] = target: Substance-P receptor (Cavia porcellus) (UniProt P30547); assay: In vitro inhibition of substance P (6-11) hexapeptide induced contractions of the guinea pig ileum at 10 uM.; format: tissue-based
Summary of the method: as §1

[8] = target: Substance-P receptor (Rattus norvegicus) (UniProt P14600); assay: Antagonistic activity against Substance P receptor in rat spinal cord at concentration of 50 uM.
[9] = target: Substance-P receptor (Rattus norvegicus, UniProt P14600); assay: Histamine releasing activity of Substance P from isolated rat peritoneal mast cells; format: functional
Substance-P receptor, sequence (P14600 whole entry): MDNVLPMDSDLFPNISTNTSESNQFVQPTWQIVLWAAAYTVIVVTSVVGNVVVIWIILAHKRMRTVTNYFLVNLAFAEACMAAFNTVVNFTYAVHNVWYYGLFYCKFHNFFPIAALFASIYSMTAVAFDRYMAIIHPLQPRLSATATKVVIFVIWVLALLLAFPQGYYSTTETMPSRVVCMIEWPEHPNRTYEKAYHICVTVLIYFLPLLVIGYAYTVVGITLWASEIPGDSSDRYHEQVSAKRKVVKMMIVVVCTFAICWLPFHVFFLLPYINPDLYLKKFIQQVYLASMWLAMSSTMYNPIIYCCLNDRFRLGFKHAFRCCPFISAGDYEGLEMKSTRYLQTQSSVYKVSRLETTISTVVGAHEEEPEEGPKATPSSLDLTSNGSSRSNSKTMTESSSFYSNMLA
Summary of the method: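 Histamine release from isolated rat peritoneal mast cells, method of Fretwell et al. Dose-response curves were built over a range of concentrations, and EC50 values were calculated from the curves.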

[10] = target: Substance-P receptor (Cavia porcellus) (UniProt P30547); assay: In vitro inhibition of substance P induced contractions of the guinea pig ileum at 10 uM.; format: tissue-based
Summary of the method: as §1

[11] = Antagonistic activity against Glutamate receptor in rat spinal cord at concentration of 50 uM.
[12] = target: Substance-P receptor (Cavia porcellus) (UniProt P30547); assay: In vitro inhibition of substance P induced contractions of the guinea pig ileum at 5 uM.; format: tissue-based
Summary of the method: as §1

[13] = target: Substance-P receptor (Rattus norvegicus) (UniProt P14600); assay: Antagonistic activity against Substance P(6-11) receptor in rat spinal cord at concentration of 50 uM.
[14] = system: muscarinic acetylcholine receptor (Rattus norvegicus); assay: Antagonistic activity against Carbachol receptor in rat spinal cord at concentration of 10 uM.
[15] = target: Substance-P receptor (Rattus norvegicus) (UniProt P14600); assay: Antagonistic activity against Substance P receptor in rat spinal cord at concentration of 10 uM.
[16] = target: Substance-P receptor (Rattus norvegicus) (UniProt P14600); assay: Antagonistic activity against Substance P(6-11) receptor in rat spinal cord at concentration of 5 uM.
[17] = target: Metabotropic glutamate receptor 3 (Rattus norvegicus) (UniProt P31422); assay: Antagonistic activity against Glutamate receptor in rat spinal cord at concentration of 0.5 uM.; format: functional, tissue-based
Summary of the method: as §2

[18] = target: Metabotropic glutamate receptor 3 (Rattus norvegicus) (UniProt P31422); assay: Antagonistic activity against Glutamate receptor in rat spinal cord at concentration of 10.0 uM.; format: functional, tissue-based
Summary of the method: as §2

[19] = target: Metabotropic glutamate receptor 3 (Rattus norvegicus) (UniProt P31422); assay: Antagonistic activity against Glutamate receptor in rat spinal cord at concentration of 1.0 uM.; format: functional, tissue-based
Summary of the method: as §2

[20] = target: Metabotropic glutamate receptor 3 (Rattus norvegicus) (UniProt P31422); assay: Antagonistic activity against Glutamate receptor in rat spinal cord at concentration of 5.0 uM.; format: functional, tissue-based
Summary of the method: as §2

[21] = target: Substance-P receptor (Rattus norvegicus) (UniProt P14600); assay: Antagonistic activity against Substance P(6-11) receptor in rat spinal cord at concentration of 25 uM.
[22] = target: Metabotropic glutamate receptor 3 (Rattus norvegicus) (UniProt P31422); assay: Antagonistic activity against Glutamate receptor in rat spinal cord at concentration of 50 uM.; format: functional, tissue-based
Summary of the method: as §2

[23] = target: Substance-P receptor (Rattus norvegicus) (UniProt P14600); assay: Antagonistic activity against Substance P receptor in rat spinal cord at concentration of 25 uM.
[24] = target: Metabotropic glutamate receptor 3 (Rattus norvegicus) (UniProt P31422); assay: Antagonistic activity against Glutamate receptor in rat spinal cord at concentration of 25 uM.; format: functional, tissue-based
Summary of the method: as §2

Substance-P receptor (Rattus norvegicus), sequence (P14600 whole entry, looked up): as the sequence (P14600 whole entry) above

| SMILES | Activity [2] | Change in amplitude response [4] | Activity [7] | Change in amplitude response [8] | Activity [10] | Activity [12] | Change in amplitude response [13] | Change in amplitude response [22] | further results |
| --- | --- | --- | --- | --- | --- | --- | --- | --- | --- |
| COC(=O)[C@H](CCSC)NC(=O)[C@H](CC(C)C)NC(=O)[C@@H](Cc1c[nH]c2ccccc12)NC(=O)[C@H](Cc1ccccc1)NC(=O)[C@@H](Cc1ccccc1)NC(=O)[C@H](CCCN=C(N)N)NC(=O)[C@H](CC(N)=O)NC(=O)C1CCCN1C(=O)[C@H](CCCCNC(=O)OCc1ccccc1)NC(=O)C1CCCN1C(=O)[C@H](CCCN=C(N)N)NC(=O)OCc1ccccc1 (stereo in doubt) | 3.2 dose ratio | -3% | 11.1 dose ratio | -37% | 31.1 dose ratio | 14 dose ratio | -85% | – | Change in amplitude response [1]: -29%; Change in amplitude response [3]: -75%; Change in amplitude response [5]: -1%; Change in amplitude response [6]: -52%; IC50 [9]: 600 nM; Change in amplitude response [11]: 20%; Change in amplitude response [14]: -51%; Change in amplitude response [15]: 3%; Change in amplitude response [16]: -73% |
| COC(=O)[C@@H](CCSC)NC(=O)[C@H](CC(C)C)N(C)C(=O)CN(C)C(=O)[C@H](Cc1ccccc1)NC(=O)[C@@H](Cc1ccccc1)NC(=O)[C@H](CCC(N)=O)NC(=O)[C@H](CCC(N)=O)NC(=O)C1CCCN1C(=O)[C@H](CCCCNC(=O)OCc1ccccc1)NC(=O)C1CCCN1C(=O)[C@H](CCCN=C(N)N)NC(=O)OCc1ccccc1 (stereo in doubt) | – | – | – | – | – | – | – | – | Change in amplitude response [17]: 6%; Change in amplitude response [18]: -35%; Change in amplitude response [19]: 0%; Change in amplitude response [20]: 0% |
| COC(=O)[C@@H](CCSC)NC(=O)[C@H](CC(C)C)NC(=O)CN(C)C(=O)[C@H](Cc1ccccc1)NC(=O)[C@@H](Cc1ccccc1)NC(=O)[C@H](CCC(N)=O)NC(=O)[C@H](CCC(N)=O)NC(=O)C1CCCN1C(=O)OC(C)(C)C (stereo in doubt) | < 2 dose ratio | – | < 2 dose ratio | -12% | < 2 dose ratio | < 2 dose ratio | -57% | -4% | Change in amplitude response [21]: -29%; Change in amplitude response [23]: 7% |
| COC(=O)[C@@H](CCSC)NC(=O)[C@H](CC(C)C)NC(=O)CN(C)C(=O)[C@H](Cc1ccccc1)NC(=O)[C@@H](Cc1ccccc1)NC(=O)[C@H](CCC(N)=O)NC(=O)[C@H](CCC(N)=O)NC(=O)C1CCCN1C(=O)[C@H](CCCCNC(=O)OCc1ccccc1)NC(=O)C1CCCN1C(=O)[C@H](CCCN=C(N)N)NC(=O)OCc1ccccc1 (stereo in doubt) | – | -15% | – | – | – | – | – | -36% | Change in amplitude response [24]: -24% |
